{
  "source": "ChEMBL document CHEMBL1811848",
  "about": "(Bioorg Med Chem Lett, 2011)",
  "key": {"[1]": {"biological_target": "T1, Peroxisome proliferator-activated receptor gamma (Homo sapiens) (UniProt P37231)", "T1 sequence (whole entry)": "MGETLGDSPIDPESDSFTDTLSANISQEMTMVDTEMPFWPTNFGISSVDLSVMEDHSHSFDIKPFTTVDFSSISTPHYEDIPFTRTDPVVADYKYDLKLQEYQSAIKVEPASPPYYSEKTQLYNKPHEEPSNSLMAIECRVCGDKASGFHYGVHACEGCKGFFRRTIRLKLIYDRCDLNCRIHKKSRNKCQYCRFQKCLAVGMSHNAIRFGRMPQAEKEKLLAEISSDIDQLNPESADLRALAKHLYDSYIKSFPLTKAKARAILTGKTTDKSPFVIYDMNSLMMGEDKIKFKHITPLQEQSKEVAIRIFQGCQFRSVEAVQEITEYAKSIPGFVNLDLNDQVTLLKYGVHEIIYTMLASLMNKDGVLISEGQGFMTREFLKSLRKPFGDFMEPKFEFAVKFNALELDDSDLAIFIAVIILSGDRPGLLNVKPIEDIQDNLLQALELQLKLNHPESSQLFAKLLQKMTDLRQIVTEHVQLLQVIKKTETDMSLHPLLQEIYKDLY", "test": "Transactivation of human PPARgamma expressed in human HepG2 cells co-transfected with PPRE3-TK-Luc by luciferase reporter gene assay relative to Rosiglitazone", "format": "cell-based", "in_short": "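Same HepG2 hPPARα or hPPARγ / PPRE3-TK-luc luciferase transactivation assay. Efficacy expressed as percent of maximal response, normalized to 100% for the reference agonist: WY-14643 for α, rosiglitazone for γ.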"}, "Rattus norvegicus [2]": {"system": "Rattus norvegicus", "test": "Toxicity in male Wistar rat assessed as testes to body weight ratio at 3 mg/kg, po measured after 28 days (reference value: 1.075 +/-1 0.106)", "format": "organism-based, Testis", "parameters": "dose 3 mg/kg, route oral", "details": "in vivo, 672 h"}, "Rattus norvegicus [3]": {"system": "Rattus norvegicus", "test": "Toxicity in male Wistar rat assessed as brain to body weight ratio at 30 mg/kg, po measured after 28 days (reference value: 0.658 +/- 0.015)", "format": "organism-based", "parameters": "dose 30 mg/kg, route oral", "details": "in vivo, 672 h"}, "[4]": {"test": "Tmax in fasting Wistar rat at 30 mg/kg, po", "format": "ADME, organism-based", "parameters": "dose 30 mg/kg, route oral", "details": "in vivo", "in_short": "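Fasted male Wistar rats received one oral dose of 30 mg/kg. Plasma Cmax, T1/2 and Tmax are reported as mean ± SD of n = 3.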"}, "Rattus norvegicus [5]": {"system": "Rattus norvegicus", "test": "Toxicity in male Wistar rat assessed as Glucose level at 3 mg/kg, po measured after 28 days (reference value: 70 +/- 3.49 mg/dl)", "format": "organism-based", "parameters": "dose 3 mg/kg, route oral", "details": "in vivo, 672 h"}, "Rattus norvegicus [6]": {"system": "Rattus norvegicus", "test": "Toxicity in male Wistar rat assessed as urea level at 3 mg/kg, po measured after 28 days (reference value: 30.52 +/- 0.79 mg/dl)", "format": "organism-based", "parameters": "dose 3 mg/kg, route oral", "details": "in vivo, 672 h"}, "Rattus norvegicus [7]": {"system": "Rattus norvegicus", "test": "Toxicity in female Wistar rat assessed as Glucose level at 3 mg/kg, po measured after 28 days (reference value: 69.94 +/- 2.30 mg/dl)", "format": "organism-based", "parameters": "dose 3 mg/kg, route oral", "details": "in vivo, 672 h"}, "Rattus norvegicus [8]": {"system": "Rattus norvegicus", "test": "Toxicity in female Wistar rat assessed as liver to body weight ratio at 30 mg/kg, po measured after 28 days (reference value: 3.091 +/- 0.087)", "format": "organism-based", "parameters": "dose 30 mg/kg, route oral", "details": "in vivo, 672 h"}, "Rattus norvegicus [9]": {"system": "Rattus norvegicus", "test": "Toxicity in female Wistar rat assessed as thymus to body weight ratio at 30 mg/kg, po measured after 28 days (reference value: 0.094 +/- 0.01)", "format": "organism-based", "parameters": "dose 30 mg/kg, route oral", "details": "in vivo, 672 h"}, "Rattus norvegicus [10]": {"system": "Rattus norvegicus", "test": "Toxicity in female Wistar rat assessed as SGOT level at 30 mg/kg, po measured after 28 days (reference value: 155.70 +/- 6.56 U/L)", "format": "organism-based", "parameters": "dose 30 mg/kg, route oral", "details": "in vivo, 672 h"}, "Rattus norvegicus [11]": {"system": "Rattus norvegicus", "test": "Toxicity in female Wistar rat assessed as SGOT level at 3 mg/kg, po measured after 28 days (reference value: 155.70 +/- 6.56 U/L)", "format": "organism-based", "parameters": "dose 3 mg/kg, route oral", "details": "in vivo, 672 h"}, "Rattus norvegicus [12]": {"system": "Rattus norvegicus", "test": "Toxicity in female Wistar rat assessed as uterus to body weight ratio at 30 mg/kg, po measured after 28 days (reference value: 0.233 +/- 0.041)", "format": "organism-based", "parameters": "dose 30 mg/kg, route oral", "details": "in vivo, 672 h"}, "Mus musculus [13]": {"system": "Mus musculus", "test": "Antihyperglycemic activity in db/db mouse assessed as reduction in plasma glucose level at 0.03 mg/kg, po", "format": "functional", "parameters": "scale not given: the % may be the effect or the level left"}, "Rattus norvegicus [14]": {"system": "Rattus norvegicus", "test": "Toxicity in female Wistar rat assessed as spleen to body weight ratio at 3 mg/kg, po measured after 28 days (reference value: 0.237 +/- 0.012)", "format": "organism-based", "parameters": "dose 3 mg/kg, route oral", "details": "in vivo, 672 h"}, "Rattus norvegicus [15]": {"system": "Rattus norvegicus", "test": "Toxicity in female Wistar rat assessed as heart to body weight ratio at 3 mg/kg, po measured after 28 days (reference value: 0.403 +/- 0.010)", "format": "organism-based", "parameters": "dose 3 mg/kg, route oral", "details": "in vivo, 672 h"}, "Mus musculus [16]": {"system": "Mus musculus", "test": "Antihyperglycemic activity in db/db mouse assessed as reduction in glucose level at 3 mg/kg/day, po administered for 6 days relative to control", "format": "functional", "parameters": "scale not given: the % may be the effect or the level left", "in_short": "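Male db/db mice aged 6–8 weeks were dosed orally once daily for 6 days. Plasma glucose was then measured and expressed as % change versus vehicle-treated controls.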"}, "Mus musculus [17]": {"system": "Mus musculus", "test": "Hypolipidemic activity in db/db mouse assessed as reduction in triglyceride level at 1 mg/kg, po", "format": "functional", "parameters": "scale not given: the % may be the effect or the level left"}, "Rattus norvegicus [18]": {"system": "Rattus norvegicus", "test": "Toxicity in male Wistar rat assessed as SGPT level at 3 mg/kg, po measured after 28 days (reference value: 34.24 +/- 2.13 U/L)", "format": "organism-based", "parameters": "dose 3 mg/kg, route oral", "details": "in vivo, 672 h"}, "Rattus norvegicus [19]": {"system": "Rattus norvegicus", "test": "Toxicity in female Wistar rat assessed as thymus to body weight ratio at 3 mg/kg, po measured after 28 days (reference value: 0.094 +/-0.01)", "format": "organism-based", "parameters": "dose 3 mg/kg, route oral", "details": "in vivo, 672 h"}, "Rattus norvegicus [20]": {"system": "Rattus norvegicus", "test": "Toxicity in male Wistar rat assessed as epididymine to body weight ratio at 3 mg/kg, po measured after 28 days (reference value: 0.391 +/- 0.017)", "format": "organism-based", "parameters": "dose 3 mg/kg, route oral", "details": "in vivo, 672 h"}, "Rattus norvegicus [21]": {"system": "Rattus norvegicus", "test": "Toxicity in female Wistar rat assessed as brain to body weight ratio at 3 mg/kg, po measured after 28 days (reference value: 0.970 +/- 0.023)", "format": "organism-based", "parameters": "dose 3 mg/kg, route oral", "details": "in vivo, 672 h"}, "Mus musculus [22]": {"system": "Mus musculus", "test": "Antihyperglycemic activity in db/db mouse assessed as reduction in plasma glucose level at 1 mg/kg, po", "format": "functional", "parameters": "scale not given: the % may be the effect or the level left"}, "Rattus norvegicus [23]": {"system": "Rattus norvegicus", "test": "Toxicity in female Wistar rat assessed as SGPT level at 30 mg/kg, po measured after 28 days (reference value: 30.44 +/- 1.59 U/L)", "format": "organism-based", "parameters": "dose 30 mg/kg, route oral", "details": "in vivo, 672 h"}, "Mus musculus [24]": {"species_on_record": "Mus musculus", "test": "Hypolipidemic activity in db/db mouse assessed as reduction in triglyceride level", "format": "functional"}},
  "data": [
    {"smiles": "CCO[C@@H](Cc1ccc(OCCc2nc(-c3ccc(C)s3)oc2C)cc1)C(=O)O", "values": [
      {"measurement": "Emax", "setting": "[1]", "value": 165, "unit": "%"},
      {"measurement": "Ratio", "setting": "Rattus norvegicus [2]", "value": 1.152},
      {"measurement": "Ratio", "setting": "Rattus norvegicus [3]", "value": 0.757},
      {"measurement": "Tmax", "setting": "[4]", "value": 40, "unit": "min"},
      {"measurement": "Activity", "setting": "Rattus norvegicus [5]", "value": 75.74, "unit": "mg/dL"},
      {"measurement": "Activity", "setting": "Rattus norvegicus [6]", "value": 31.24, "unit": "mg/dL"},
      {"measurement": "Activity", "setting": "Rattus norvegicus [7]", "value": 91.88, "unit": "mg/dL"},
      {"measurement": "Ratio", "setting": "Rattus norvegicus [8]", "value": 7.075},
      {"measurement": "Ratio", "setting": "Rattus norvegicus [9]", "value": 0.066},
      {"measurement": "Activity", "setting": "Rattus norvegicus [10]", "value": 224, "unit": "U/L"},
      {"measurement": "Activity", "setting": "Rattus norvegicus [11]", "value": 157.09, "unit": "U/L"},
      {"measurement": "Ratio", "setting": "Rattus norvegicus [12]", "value": 0.189},
      {"measurement": "Activity", "setting": "Mus musculus [13]", "value": 52.1, "unit": "%"},
      {"measurement": "Ratio", "setting": "Rattus norvegicus [14]", "value": 0.257},
      {"measurement": "Ratio", "setting": "Rattus norvegicus [15]", "value": 0.46},
      {"measurement": "Activity", "setting": "Mus musculus [16]", "value": 72, "unit": "%"},
      {"measurement": "Activity", "setting": "Mus musculus [17]", "value": 64.2, "unit": "%"},
      {"measurement": "Activity", "setting": "Rattus norvegicus [18]", "value": 28.54, "unit": "U/L"},
      {"measurement": "Ratio", "setting": "Rattus norvegicus [19]", "value": 0.101},
      {"measurement": "Ratio", "setting": "Rattus norvegicus [20]", "value": 0.36},
      {"measurement": "Ratio", "setting": "Rattus norvegicus [21]", "value": 0.947},
      {"measurement": "Activity", "setting": "Mus musculus [22]", "value": 59.7, "unit": "%"},
      {"measurement": "Activity", "setting": "Rattus norvegicus [23]", "value": 35.21, "unit": "U/L"},
      {"measurement": "ED50", "setting": "Mus musculus [24]", "value": 0.0188, "unit": "mg/kg"}
    ]}
  ]
}
